Data as given in ChEMBL document CHEMBL2093137, “WHO-TDR NTD Screening”.
Values after ≈ are worked out from the molar mass of the structure shown.

Tests used:
[1] = WHO-TDR: Cytotoxicity; assay type: toxicity, cell-based; conditions: human, MRC5 cells
Plasmodium falciparum K1 = assay: WHO-TDR: Malaria; assay type: functional, organism-based, Homo sapiens; conditions: Erythrocyte
Procedure, shortened: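 Following previously published standard procedures, with a reference drug serving as positive control, compounds were tested on the Plasmodium falciparum K1 strain inside human red blood cells. The 10,000-compound diverse set came from Life Chemicals after filtering for drug-likeness and reactive groups. Potency against the parasite appears as IC50.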

Trypanosoma cruzi = assay: WHO-TDR: Chagas disease; assay type: functional, organism-based, Homo sapiens; conditions: MRC5
Procedure, shortened: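 Following previously published standard procedures, with a reference drug as positive control, a whole-organism assay was run on Trypanosoma cruzi Tulahuen CL2 beta-galactosidase strain amastigotes inside MRC-5SV2 human lung fibroblast host cells. The 10,000 compounds tested formed a diverse Life Chemicals library filtered for drug-likeness and reactive groups. Results are expressed as IC50 for antiparasitic potency.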

[2] = system: Trypanosoma brucei brucei; assay: WHO-TDR: Human African Trypanosomiasis (HAT); assay type: functional, organism-based; conditions: Squib-427
Procedure, shortened: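 Bloodstream forms of the Trypanosoma brucei Squib 427 strain were tested in a whole-organism screen with a diverse library from Life Chemicals of 10,000 compounds. Before screening, the library was filtered for drug-likeness and for reactive groups. The assay used previously published standard procedures and included reference drugs as positive controls. Potency against the parasite is expressed as IC50.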

Leishmania infantum = assay: WHO-TDR: Leishmaniasis; assay type: functional, organism-based, Mus musculus; conditions: Macrophage
Procedure, shortened: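 Following previously published standard procedures, a whole-organism screen was run on Leishmania infantum MHOM/MA(BE)/67 amastigotes within murine peritoneal macrophages, with a reference drug as positive control. The 10,000 compounds tested formed a diverse Life Chemicals library filtered for drug-likeness and reactive groups. Potency against the parasite is reported as IC50.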

Schistosoma mansoni = assay: WHO-TDR: Schistosomiasis; assay type: functional; parameters: concentration or dose not given beside the values
Procedure, shortened: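 Percent inhibition and IC50 describe activity against whole Schistosoma mansoni worms of the Puerto Rican strain, tested as larvae and/or adults. The compounds screened were a diverse set of 10,000 from Life Chemicals, filtered for drug-likeness and reactive groups. Testing followed previously published standard procedures, with a reference drug as positive control.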

Onchocerca ochengi = assay: WHO-TDR: Onchocerciasis; assay type: functional; parameters: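 at 12.5 µM on microfilariae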
Procedure, shortened: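 Percent inhibition and IC50 describe activity against microfilariae of Onchocerca ochengi or Onchocerca lienalis, used as animal-pathogen substitutes for the human parasite. The compounds tested made up a 10,000-member diverse library from Life Chemicals.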

Brugia malayi = assay: WHO-TDR: Lymphatic Filariasis; assay type: functional; parameters: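 tested at 10 µM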
Procedure, shortened: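 The screening set was a 10,000-compound diverse library from Life Chemicals, filtered for drug-likeness and for reactive groups. It was run against Brugia malayi microfilariae as whole organisms, using previously published standard procedures. Reference drugs acted as positive controls, and activity is reported both as percent inhibition and as IC50.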

| IC50 (Plasmodium falciparum K1) | IC50 [2] | IC50 (Leishmania infantum) | SMILES | IC50 [1] | IC50 (Trypanosoma cruzi) | % Inhibition (Schistosoma mansoni) | % Inhibition (Onchocerca ochengi) | % Inhibition (Brugia malayi) |
| --- | --- | --- | --- | --- | --- | --- | --- | --- |
| > 11.4 µg/mL | > 11.4 µg/mL | > 11.4 µg/mL | CC1(C)Cc2cccc(OCCCS(=O)(=O)NCc3cccs3)c2O1 | > 11.4 µg/mL | > 11.4 µg/mL | 0% | 100% | 20% |
| > 10.7 µg/mL | > 10.7 µg/mL | > 10.7 µg/mL | CC1CC(C)CN(S(=O)(=O)CCCOc2ccc3c(c2)OCO3)C1 (stereo not drawn) | 4.25 µg/mL (≈ 11.9 µM) | > 10.7 µg/mL | 100% | 0% | 20% |
| > 13 µg/mL | 8.57 µg/mL (≈ 19.8 µM) | > 13 µg/mL | O=S(=O)(CCCOc1ccc2c(c1)OCO2)NC1CCN(Cc2ccccc2)CC1 | > 13 µg/mL | 13 µg/mL (≈ 30 µM) | 16.7% | 100% | 0% |
| > 12.1 µg/mL | > 12.1 µg/mL | > 12.1 µg/mL | O=S(=O)(CCCOc1ccc2c(c1)OCO2)NCCc1c[nH]c2ccccc12 | > 12.1 µg/mL | 3.12 µg/mL (≈ 7.74 µM) | 0% | 100% | 0% |
| > 10.7 µg/mL | > 10.7 µg/mL | > 10.7 µg/mL | O=S(=O)(CCCOc1ccc(F)cc1)NCc1ccccc1Cl | > 10.7 µg/mL | 7.84 µg/mL (≈ 21.9 µM) | 0% | 100% | 0% |
| > 10.5 µg/mL | > 10.5 µg/mL | > 10.5 µg/mL | O=S(=O)(CCCOc1ccc(F)cc1)NCCCc1ccccc1 | 10.5 µg/mL (≈ 30 µM) | > 10.5 µg/mL | 0% | 100% | 0% |
| > 10.1 µg/mL | 3.22 µg/mL (≈ 9.6 µM) | > 10.1 µg/mL | O=S(=O)(CCCOc1ccc(F)cc1)N1CCc2ccccc21 | > 10.1 µg/mL | 3.09 µg/mL (≈ 9.2 µM) | 0% | 100% | 0% |
| > 10.8 µg/mL | > 10.8 µg/mL | 0.349 µg/mL (≈ 0.971 µM) | O=S(=O)(CCCOc1ccc(F)cc1)NCc1c(F)cccc1F | > 10.8 µg/mL | 5.73 µg/mL (≈ 16 µM) | 0% | 50% | 0% |
| > 12.2 µg/mL | 3.86 µg/mL (≈ 9.49 µM) | > 12.2 µg/mL | O=S(=O)(CCCOc1ccc(F)cc1)NC1CCN(Cc2ccccc2)CC1 | > 12.2 µg/mL | > 12.2 µg/mL | 50% | 100% | 0% |
| > 12.6 µg/mL | 4.04 µg/mL (≈ 9.6 µM) | > 12.6 µg/mL | O=C(CCCn1nc(-c2ccccc2)ccc1=O)N1CCN(c2ccccc2F)CC1 | > 12.6 µg/mL | 3.81 µg/mL (≈ 9.07 µM) | 25% | 100% | 0% |
| > 12.3 µg/mL | > 12.3 µg/mL | > 12.3 µg/mL | NC(=O)c1ccc(NC(=O)CCCn2nc(-c3ccc(Cl)cc3)ccc2=O)cc1 | > 12.3 µg/mL | > 12.3 µg/mL | 16.7% | 100% | 0% |
| > 12.6 µg/mL | > 12.6 µg/mL | > 12.6 µg/mL | O=C(CCCn1nc(-c2ccc(F)cc2)ccc1=O)Nc1ccc(C(F)(F)F)cc1 | > 12.6 µg/mL | > 12.6 µg/mL | 0% | 100% | 0% |
| > 12.7 µg/mL | > 12.7 µg/mL | > 12.7 µg/mL | CCOc1ccc(-c2ccc(=O)n(CCCC(=O)Nc3ccccc3SC)n2)cc1 | > 12.7 µg/mL | 8.92 µg/mL (≈ 21.1 µM) | 0% | 100% | 0% |
| > 12.8 µg/mL | > 12.8 µg/mL | 0.415 µg/mL (≈ 0.972 µM) | COc1ccc2nc(-c3ccc(OC)c(NC(=O)c4c(F)cccc4Cl)c3)cn2n1 | > 12.8 µg/mL | > 12.8 µg/mL | 0% | 0% | 0% |
| > 12.6 µg/mL | > 12.6 µg/mL | > 12.6 µg/mL | CCC(C(=O)Nc1cc(-c2cn3nc(OC)ccc3n2)ccc1Cl)c1ccccc1 (stereo not drawn) | > 12.6 µg/mL | 8.38 µg/mL (≈ 19.9 µM) | 0% | 100% | 0% |
| > 11.3 µg/mL | > 11.3 µg/mL | 0.366 µg/mL (≈ 0.972 µM) | COc1ccc2nc(-c3ccc(F)c(NC(=O)Cc4ccccc4)c3)cn2n1 | > 11.3 µg/mL | > 11.3 µg/mL | 25% | 0% | 0% |

| IC50 (Plasmodium falciparum K1) | IC50 [2] | IC50 (Leishmania infantum) | SMILES | IC50 [1] | IC50 (Trypanosoma cruzi) | % Inhibition (Schistosoma mansoni) | % Inhibition (Onchocerca ochengi) | % Inhibition (Brugia malayi) |
| --- | --- | --- | --- | --- | --- | --- | --- | --- |
| > 10.6 µg/mL | > 10.6 µg/mL | 0.342 µg/mL (≈ 0.97 µM) | COc1ccc(CCC(=O)NCCc2ccc(N3CCCC3)cc2)cc1 | > 10.6 µg/mL | > 10.6 µg/mL | 0% | 0% | 0% |
| > 12.5 µg/mL | 6.95 µg/mL (≈ 16.7 µM) | > 12.5 µg/mL | CCC(=O)Nc1ccc(S(=O)(=O)NCCc2ccc(N3CCCC3)cc2)c(C)c1 | > 12.5 µg/mL | 5.06 µg/mL (≈ 12.2 µM) | 0% | 100% | 0% |
| > 8.35 µg/mL | > 8.35 µg/mL | 0.27 µg/mL (≈ 0.97 µM) | CCSc1nc(-c2ccccc2)c(NC(C)=O)s1 | > 8.35 µg/mL | > 8.35 µg/mL | 0% | 0% | 0% |
| > 12.4 µg/mL | 3.97 µg/mL (≈ 9.6 µM) | > 12.4 µg/mL | CCOc1ccccc1C(=O)Nc1sc(SCC(N)=O)nc1-c1ccccc1 | > 12.4 µg/mL | 7.06 µg/mL (≈ 17.1 µM) | 0% | 100% | 0% |
| > 12.3 µg/mL | > 12.3 µg/mL | > 12.3 µg/mL | NC(=O)CSc1nc(-c2ccccc2)c(NC(=O)c2cc3ccccc3o2)s1 | > 12.3 µg/mL | > 12.3 µg/mL | 25% | 100% | 33.33% |
| > 10.9 µg/mL | > 10.9 µg/mL | 0.352 µg/mL (≈ 0.971 µM) | Cc1csc(NC(=O)CSc2nc(-c3ccccc3)c(N)s2)n1 | > 10.9 µg/mL | 7.18 µg/mL (≈ 19.8 µM) | 0% | 50% | 33.33% |
| > 10.9 µg/mL | > 10.9 µg/mL | 0.353 µg/mL (≈ 0.971 µM) | Cc1nnc(NC(=O)CSc2nc(-c3ccccc3)c(N)s2)s1 | > 10.9 µg/mL | > 10.9 µg/mL | 16.7% | 0% | 33.33% |
| > 10.2 µg/mL | > 10.2 µg/mL | > 10.2 µg/mL | Cc1cc(-c2nnc(NC(=O)c3nc4ccccc4s3)o2)nn1C | > 10.2 µg/mL | 3.72 µg/mL (≈ 10.9 µM) | 0% | 100% | 33.33% |
| > 10.4 µg/mL | > 10.4 µg/mL | 0.337 µg/mL (≈ 0.97 µM) | Cc1cc(-c2nnc(NC(=O)CSc3ccc(F)cc3)o2)nn1C | > 10.4 µg/mL | > 10.4 µg/mL | 0% | 0% | 33.33% |
| > 13.1 µg/mL | 4.14 µg/mL (≈ 9.49 µM) | 4.24 µg/mL (≈ 9.71 µM) | Cc1cc(-c2nnc(NC(=O)C3CCCCN3S(=O)(=O)c3cccs3)o2)nn1C (stereo not drawn) | 4.91 µg/mL (≈ 11.2 µM) | 4.26 µg/mL (≈ 9.75 µM) | 0% | 100% | 33.33% |
| > 10.2 µg/mL | > 10.2 µg/mL | 0.33 µg/mL (≈ 0.972 µM) | CC(C)CC(=O)NCCOc1ccc2nnc(-c3ccccc3)n2n1 | > 10.2 µg/mL | > 10.2 µg/mL | 16.7% | 0% | 33.33% |
| > 13.1 µg/mL | > 13.1 µg/mL | 0.425 µg/mL (≈ 0.971 µM) | O=C(CCSc1ccccc1)NCCOc1ccc2nnc(-c3ccc(F)cc3)n2n1 | > 13.1 µg/mL | > 13.1 µg/mL | 41.7% | 0% | 33.33% |
| > 9.76 µg/mL | > 9.76 µg/mL | > 9.76 µg/mL | CC(C)(C)C(=O)N1CCN(c2ccc(-c3ccncc3)nn2)CC1 | > 9.76 µg/mL | > 9.76 µg/mL | 100% | 0% | 33.33% |
| > 11.4 µg/mL | > 11.4 µg/mL | 0.37 µg/mL (≈ 0.97 µM) | O=C(c1ccc(F)cc1F)N1CCN(c2ccc(-c3cccnc3)nn2)CC1 | > 11.4 µg/mL | > 11.4 µg/mL | 0% | 0% | 33.33% |
| 1.05 µg/mL (≈ 3.39 µM) | 2.94 µg/mL (≈ 9.49 µM) | > 9.28 µg/mL | O=C(C1CC1)N1CCN(c2ccc(-c3ccccn3)nn2)CC1 | 2.38 µg/mL (≈ 7.7 µM) | 2.1 µg/mL (≈ 6.77 µM) | 25% | 100% | 33.33% |
